pIC50: −log10 of the molar value.
Assays:
[1] = test system: HT-29 human colon cancer cells; experiment: Cytotoxicity assay; assay type: cell-based; settings: three days incubation, SRB
How it was run: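 HT-29 cells were trypsinized and seeded, then treated with test compound in DMSO at serial dilutions, with DMSO as negative control and paclitaxel as positive control, for three days at 37 °C, 5% CO2. Cells were fixed for 30 min at room temperature, washed, dried overnight and stained with SRB. Dye was solubilized in tris-base buffer and read at 515 nm. ED50 came from nonlinear regression, triplicates, two independent experiments.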

[2] = target: p65 subunit of NF-κB (Homo sapiens, UniProt Q04206); experiment: Enzyme-based ELISA NF-κB p65 inhibition assay; settings: read-out: NF-κB p65 inhibition IC50, HeLa cell nuclear extracts
Chain of p65 subunit of NF-κB (Q04206 whole entry): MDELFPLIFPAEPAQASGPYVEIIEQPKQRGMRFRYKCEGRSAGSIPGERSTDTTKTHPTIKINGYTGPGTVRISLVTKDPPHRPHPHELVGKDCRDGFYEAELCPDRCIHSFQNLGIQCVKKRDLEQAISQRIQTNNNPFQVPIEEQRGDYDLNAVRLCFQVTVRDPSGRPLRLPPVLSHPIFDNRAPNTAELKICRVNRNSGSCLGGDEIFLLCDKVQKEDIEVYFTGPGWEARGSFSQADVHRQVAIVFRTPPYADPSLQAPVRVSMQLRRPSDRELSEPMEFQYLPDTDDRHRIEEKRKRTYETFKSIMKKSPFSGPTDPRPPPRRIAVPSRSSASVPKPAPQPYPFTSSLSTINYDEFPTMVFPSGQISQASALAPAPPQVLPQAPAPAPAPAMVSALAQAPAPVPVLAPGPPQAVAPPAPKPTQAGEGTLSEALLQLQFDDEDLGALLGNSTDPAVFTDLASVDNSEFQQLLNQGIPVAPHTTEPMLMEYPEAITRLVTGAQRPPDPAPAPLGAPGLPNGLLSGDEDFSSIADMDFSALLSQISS

[3] = test system: HT-29 (colon adenocarcinoma), MCF-7 (breast cancer), and MDA-MB-435 (melanoma); experiment: In vivo hollow fiber assay; design: species or system human; settings: highest dose used 20 mg/kg; ip
How it was run: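 Hollow fibers carried HT-29, MCF-7 and MDA-MB-435 cells. Test compounds and the paclitaxel positive control were dosed ip across 1–20 mg/kg.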

Compound | cytotoxicity ED50 towards HT-29 cells [1] [µM] | pIC50 [2] | activity in in vivo hollow fiber assay [3]
1,3,7-trihydroxy-2,4-diisoprenylxanthone [Compound 5] | >10 | 5.54 | –
COc1c(OC(C)=O)cc2oc3cc(OC(C)=O)c(CC=C(C)C)c(O)c3c(=O)c2c1CC=C(C)C [Compound 8, 3,6-di-O-acetyl-α-mangostin] | – | – | inactive
